The record followed here is ChEMBL document CHEMBL1800025 (J Med Chem, 2011).

The target of test [1] is Dual specificity protein kinase CLK1 (Homo sapiens) (UniProt P49759). The experiment in a line: Inhibition of CLK1-mediated SRp55 protein phosphorylation in TNFalpha-stimulated human HMEC1 cells after 1 hr by Western blot analysis. The test is classed as cell-based. The method in brief: (§1)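 HMEC-1 cells grown in endothelial medium with 5% FCS at 37 C, 5% CO2. Serum-starved 1 h in basal medium, pretreated 1 h with inhibitor at varying concentrations, then stimulated with 10 ng/mL TNF-alpha. Lysed 2 min after stimulation. Phospho-SRp75 and phospho-SRp55 detected by Western blot with mAb1H4, GAPDH as loading control, quantified by densitometry. At least 3 independent experiments.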
A general note: A western blot detects proteins with antibodies after separation by electrophoresis.

For test [2], the target named is Dual specificity protein kinase CLK3 (Mus musculus, UniProt O35492). The test is described as follows: Inhibition of mouse recombinant GST-tagged CLK3 using GRSRSRSRSRSR as substrate. The method in brief:
(§2)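 Mouse GST-fusion CLK1 or CLK3 expressed in E. coli. Assay buffer A (Tris-HCl pH 7.5, MgCl2, EGTA, DTT, heparin) plus 0.15 mg/mL BSA. RS peptide 1 μg/assay, 15 μM ATP final, 30 C. Blank subtracted; activity expressed as percent of activity without inhibitor. DMSO controls. Concentration range up to 10 μM.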

The target in test [3] is Dual specificity protein kinase CLK3 (Homo sapiens) (UniProt P49761). The test is described as follows: Inhibition of CLK3-mediated SRp75 protein phosphorylation in TNFalpha-stimulated human HMEC1 cells after 1 hr by Western blot analysis. The test is classed as cell-based. The method in brief: as §1
Test [4] deals with Glycogen synthase kinase-3 (Sus scrofa, UniProt B2LUN4+I6LNT8). The experiment in a line: Inhibition of pig brain GSK-3alpha/beta using YRRAAVPPSPSLSRHSSPHQSpEDEEE as substrate. In a few lines:
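Compounds were tested at various concentrations, the highest being 10 μM, with DMSO dilution controls. Blanks were subtracted and activity was expressed as percent of the uninhibited maximum.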

The target of test [5] is Dual specificity protein kinase CLK1 (Homo sapiens) (UniProt P49759). The experiment in a line: Inhibition of CLK1-mediated SRp75 protein phosphorylation in TNFalpha-stimulated human HMEC1 cells after 1 hr by Western blot analysis. The test is classed as cell-based. The method in brief: as §1
The species named for another test is Sus scrofa. The test is described as follows: Inhibition of pig brain CK1 delta/epsilon using RRKHAAIGpSAYSITA as substrate at 10 uM. In a few lines: (§3)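 Native CK1δ/ε from porcine brain, assayed in 3-fold diluted buffer C with 25 μM CKS peptide substrate. 15 μM ATP final, 30 C. Activity is percent of uninhibited control after blank subtraction, with DMSO controls. Inhibitor tested over a range of concentrations up to 10 μM.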

The target of test [6] is Dual specificity protein kinase CLK1 (Homo sapiens) (UniProt P49759). The test is described as follows: Inhibition of CLK1 transfected in human HeLa cells assessed as increase in exon inclusion ratio after 24 hrs by RT-PCR analysis. The test is classed as cell-based. The method in brief: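 HeLa cells were transfected with […], with kinase-dead CLK1/K190R as comparator. Inhibitors at varying doses were added 3 h post-transfection, with 0.5% DMSO final in all cultures. Cells were harvested 24 h post-transfection, total RNA was extracted, and E1A splicing products were analysed by RT-PCR. Isoform molar ratios were measured by Bioanalyzer to give the exon inclusion ratio. Three independent samples were used.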

Test [7] concerns the target T1, Dual specificity tyrosine-phosphorylation-regulated kinase 2 (Homo sapiens) (UniProt Q92630).
T1 sequence (whole entry): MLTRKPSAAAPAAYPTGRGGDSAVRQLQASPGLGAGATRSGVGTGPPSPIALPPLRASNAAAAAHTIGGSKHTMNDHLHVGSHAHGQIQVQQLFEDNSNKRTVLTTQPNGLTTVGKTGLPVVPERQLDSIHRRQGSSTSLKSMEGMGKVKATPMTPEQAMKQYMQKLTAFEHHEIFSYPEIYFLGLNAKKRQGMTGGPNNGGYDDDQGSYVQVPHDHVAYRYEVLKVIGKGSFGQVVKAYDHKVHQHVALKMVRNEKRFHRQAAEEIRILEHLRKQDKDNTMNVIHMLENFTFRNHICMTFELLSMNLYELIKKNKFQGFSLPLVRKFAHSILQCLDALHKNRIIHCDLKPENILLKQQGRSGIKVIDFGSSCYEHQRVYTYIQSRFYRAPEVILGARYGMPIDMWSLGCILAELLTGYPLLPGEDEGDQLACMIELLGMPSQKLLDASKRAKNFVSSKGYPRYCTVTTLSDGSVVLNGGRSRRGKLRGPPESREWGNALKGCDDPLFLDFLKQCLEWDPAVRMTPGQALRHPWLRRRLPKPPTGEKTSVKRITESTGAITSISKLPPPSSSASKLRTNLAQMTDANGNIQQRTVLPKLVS
Conditions: 10 uM.

Test [8] addresses Dual specificity tyrosine-phosphorylation-regulated kinase 1A (Rattus norvegicus, UniProt Q63470). The test is described as follows: Inhibition of rat recombinant GST-tagged DYRK1A using KKISGRLSPIMTEQ as substrate and [gamma32]-ATP after 30 mins by scintillation counting. The method in brief: (§4)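 GST fusion kinases expressed in E. coli and purified on glutathione-agarose; DYRK1A is rat, DYRK2 is human. Assay buffer A (25 mM Tris-HCl pH 7.5, 10 mM MgCl2, 1 mM EGTA, 1 mM DTT, 50 μg/mL heparin) plus 0.15 mg/mL BSA. Product captured on P81 paper, washed in 1% phosphoric acid, scintillation counted. Activity expressed as percent of uninhibited control.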

In test [9] the target is Dual specificity protein kinase CLK3 (Homo sapiens) (UniProt P49761). The test is described as follows: Inhibition of CLK3-mediated SRp55 protein phosphorylation in TNFalpha-stimulated human HMEC1 cells after 1 hr by Western blot analysis. The test is classed as cell-based. The method in brief:
as §1

Test [10] addresses T2, Dual specificity tyrosine-phosphorylation-regulated kinase 3 (Homo sapiens) (UniProt O43781).
T2 sequence (whole entry): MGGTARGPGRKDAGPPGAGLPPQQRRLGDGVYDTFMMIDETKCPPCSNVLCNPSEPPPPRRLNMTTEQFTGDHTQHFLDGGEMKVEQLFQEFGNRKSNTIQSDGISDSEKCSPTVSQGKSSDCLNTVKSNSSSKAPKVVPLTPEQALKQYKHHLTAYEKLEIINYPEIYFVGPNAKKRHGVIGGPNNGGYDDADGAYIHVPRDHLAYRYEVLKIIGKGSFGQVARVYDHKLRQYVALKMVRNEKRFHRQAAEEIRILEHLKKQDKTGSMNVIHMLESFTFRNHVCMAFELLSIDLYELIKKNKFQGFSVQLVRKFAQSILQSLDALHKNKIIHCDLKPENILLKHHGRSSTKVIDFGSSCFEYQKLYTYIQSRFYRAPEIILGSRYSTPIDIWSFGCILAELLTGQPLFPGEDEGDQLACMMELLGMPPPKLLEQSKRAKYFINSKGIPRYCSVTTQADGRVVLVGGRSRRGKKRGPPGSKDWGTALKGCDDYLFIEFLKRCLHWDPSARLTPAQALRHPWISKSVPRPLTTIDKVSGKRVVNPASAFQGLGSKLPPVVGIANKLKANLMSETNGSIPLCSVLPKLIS
The test is described as follows: Inhibition of recombinant DYRK3-mediated SR 9G8 protein phosphorylation at 10 uM after 30 mins by SDS-PAGE followed by autoradiography. In a few lines:
(§5)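 Recombinant SR protein 9G8 (87 ng) phosphorylated by each kinase, diluted to equal specific activity toward RS peptide. 15 μM [γ-33P]ATP, 30 min at 30 C, with or without 10 μM inhibitor. Reaction stopped in loading buffer; SDS-PAGE and autoradiography.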

Test [11] deals with Dual specificity protein kinase CLK2 (Homo sapiens) (UniProt P49760). Conditions: 10 uM.
For test [12], the target named is Dual specificity protein kinase CLK1 (Homo sapiens) (UniProt P49759). The test is described as follows: Inhibition of recombinant CLK1-mediated SR 9G8 protein phosphorylation at 10 uM after 30 mins by SDS-PAGE followed by autoradiography. The method in brief:
as §5

For test [13], the target named is Dual specificity protein kinase CLK4 (Homo sapiens) (UniProt Q9HAZ1). Conditions: 10 uM.
The target in test [14] is Dual specificity protein kinase CLK1 (Mus musculus, UniProt P22518). The test is described as follows: Inhibition of mouse recombinant GST-tagged CLK1 using GRSRSRSRSRSR as substrate. The method in brief: as §2
Test [15] in a line: Inhibition of pig brain CK1 delta/epsilon using RRKHAAIGpSAYSITA as substrate. The arrangement: species or system Sus scrofa. In a few lines:
as §3

Test [16] deals with T3, Serine/threonine-protein kinase pim-1 (Homo sapiens, UniProt P11309). The experiment in a line: Inhibition of human recombinant Pim1. In a few lines: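 Kinase assayed in buffer C (25 mM Mops pH 7.2, 60 mM beta-glycerophosphate, 30 mM p-nitrophenylphosphate, 15 mM MgCl2, 5 mM EGTA, 1 mM DTT, 0.1 mM vanadate) with 1 mg/mL histone H1. DMSO controls.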
Target sequence in this assay (P11309 whole entry): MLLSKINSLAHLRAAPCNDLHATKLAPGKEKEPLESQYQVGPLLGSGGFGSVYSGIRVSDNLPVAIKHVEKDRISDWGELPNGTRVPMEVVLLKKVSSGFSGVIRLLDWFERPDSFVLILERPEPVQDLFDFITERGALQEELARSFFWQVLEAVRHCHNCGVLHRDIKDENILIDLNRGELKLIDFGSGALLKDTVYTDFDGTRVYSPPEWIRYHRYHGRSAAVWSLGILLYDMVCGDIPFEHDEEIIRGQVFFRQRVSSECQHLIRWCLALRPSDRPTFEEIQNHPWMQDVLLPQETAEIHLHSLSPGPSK
Test [17] concerns the target T4, Dual specificity tyrosine-phosphorylation-regulated kinase 2 (Homo sapiens, UniProt Q92630).
T4 sequence (Q92630 whole entry): T1 sequence (whole entry)
The test is described as follows: Inhibition of human recombinant GST-tagged DYRK2 using KKISGRLSPIMTEQ as substrate and [gamma32]-ATP after 30 mins by scintillation counting. The method in brief: as §4

Test [18] has as its target T1, Dual specificity tyrosine-phosphorylation-regulated kinase 2 (Homo sapiens). The experiment in a line: Inhibition of human recombinant GST-tagged DYRK2 using […] as substrate and [gamma32]-ATP at 10 uM after 30 mins by scintillation counting. The method in brief: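 GST fusion kinases expressed in E. coli and purified on glutathione-agarose; DYRK1A is rat, DYRK2 is human. Assay buffer A (25 mM Tris-HCl pH 7.5, 10 mM MgCl2, 1 mM EGTA, 1 mM DTT, 50 μg/mL heparin) plus 0.15 mg/mL BSA. Woodtide 1.5 μg/assay with 15 μM [γ-33P]ATP, 30 min at 30 C. Product captured on P81 paper, washed in 1% phosphoric acid, scintillation counted. Activity expressed as percent of uninhibited control.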

The target of test [19] is Cyclin-dependent kinase 5/CDK5 activator 1 (Homo sapiens) (UniProt Q00535+Q15078). The test is described as follows: Inhibition of human recombinant CDK5/p25 at 10 uM. Type of test: protein-complex assay. The method in brief: (§6)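 Kinase assayed in buffer C (25 mM Mops pH 7.2, 60 mM beta-glycerophosphate, 30 mM p-nitrophenylphosphate, 15 mM MgCl2, 5 mM EGTA, 1 mM DTT, 0.1 mM vanadate) with 1 mg/mL histone H1. 15 μM ATP final, 30 C. Activity is percent of activity without inhibitor, after blank subtraction. DMSO controls.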

For test [20], the target named is T3, Serine/threonine-protein kinase pim-1. The test is described as follows: Inhibition of human recombinant Pim1 at 10 uM. The method in brief:
as §6
Target sequence in this assay (P11309 whole entry, looked up): as the sequence (P11309 whole entry) above

Test [21] concerns the target Dual specificity protein kinase CLK1 (Mus musculus) (UniProt P22518). The test is described as follows: Inhibition of mouse recombinant GST-tagged CLK1 using GRSRSRSRSRSR as substrate at 10 uM. In a few lines: as §2

The structures appear in SMILES notation. The source made the active and inactive calls. No cut-off for these calls is given here.

Dual specificity protein kinase CLK3, sequence (O35492 whole entry, the tested form may be a part): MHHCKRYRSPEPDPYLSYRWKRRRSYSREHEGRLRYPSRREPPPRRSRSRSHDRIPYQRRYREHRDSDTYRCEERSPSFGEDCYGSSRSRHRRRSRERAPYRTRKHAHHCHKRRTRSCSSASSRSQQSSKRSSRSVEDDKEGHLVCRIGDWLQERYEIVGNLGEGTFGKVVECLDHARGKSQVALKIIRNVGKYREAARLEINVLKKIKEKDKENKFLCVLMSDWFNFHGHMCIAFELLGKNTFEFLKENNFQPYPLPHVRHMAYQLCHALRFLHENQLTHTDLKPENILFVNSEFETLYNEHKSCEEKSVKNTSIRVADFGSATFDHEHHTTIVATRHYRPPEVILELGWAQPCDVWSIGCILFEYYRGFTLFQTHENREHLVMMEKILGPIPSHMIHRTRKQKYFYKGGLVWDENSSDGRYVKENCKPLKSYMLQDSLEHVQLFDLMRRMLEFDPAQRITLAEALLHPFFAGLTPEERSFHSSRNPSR
Dual specificity protein kinase CLK1 (Homo sapiens), sequence (P49759 whole entry, looked up, canonical isoform): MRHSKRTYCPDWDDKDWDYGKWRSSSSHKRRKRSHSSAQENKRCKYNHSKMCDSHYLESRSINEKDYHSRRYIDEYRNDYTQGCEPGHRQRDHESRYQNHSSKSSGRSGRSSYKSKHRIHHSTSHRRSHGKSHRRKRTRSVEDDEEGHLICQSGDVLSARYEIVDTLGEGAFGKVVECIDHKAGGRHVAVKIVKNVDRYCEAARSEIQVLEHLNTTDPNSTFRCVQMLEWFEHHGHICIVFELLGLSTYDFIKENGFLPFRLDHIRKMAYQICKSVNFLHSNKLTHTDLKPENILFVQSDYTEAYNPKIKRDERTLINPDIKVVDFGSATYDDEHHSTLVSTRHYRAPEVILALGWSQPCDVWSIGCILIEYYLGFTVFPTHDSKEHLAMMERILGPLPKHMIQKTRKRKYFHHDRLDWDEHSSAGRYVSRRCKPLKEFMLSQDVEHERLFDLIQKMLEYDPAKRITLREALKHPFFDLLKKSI
Dual specificity protein kinase CLK1, sequence (P22518 whole entry): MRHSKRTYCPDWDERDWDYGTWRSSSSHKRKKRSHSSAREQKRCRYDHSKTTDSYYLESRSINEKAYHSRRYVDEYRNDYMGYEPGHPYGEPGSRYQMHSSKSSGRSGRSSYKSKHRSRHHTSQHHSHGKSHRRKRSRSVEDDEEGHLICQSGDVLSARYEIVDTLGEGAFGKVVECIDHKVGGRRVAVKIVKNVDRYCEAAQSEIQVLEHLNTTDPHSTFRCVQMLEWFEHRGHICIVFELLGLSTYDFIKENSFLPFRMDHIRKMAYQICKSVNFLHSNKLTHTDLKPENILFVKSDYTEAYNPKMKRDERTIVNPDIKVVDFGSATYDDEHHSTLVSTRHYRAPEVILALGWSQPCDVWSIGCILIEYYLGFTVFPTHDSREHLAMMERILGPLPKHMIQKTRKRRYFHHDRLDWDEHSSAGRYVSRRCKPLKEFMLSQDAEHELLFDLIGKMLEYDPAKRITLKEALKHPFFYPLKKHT
Dual specificity protein kinase CLK3 (Homo sapiens), sequence (P49761 whole entry, looked up): as the sequence (O35492 whole entry, the tested form may be a part) above, with I55L, H64R, C83Y, S86P, A99G, S484T counted along it
Dual specificity protein kinase CLK2 (Homo sapiens), sequence (P49760 whole entry, looked up): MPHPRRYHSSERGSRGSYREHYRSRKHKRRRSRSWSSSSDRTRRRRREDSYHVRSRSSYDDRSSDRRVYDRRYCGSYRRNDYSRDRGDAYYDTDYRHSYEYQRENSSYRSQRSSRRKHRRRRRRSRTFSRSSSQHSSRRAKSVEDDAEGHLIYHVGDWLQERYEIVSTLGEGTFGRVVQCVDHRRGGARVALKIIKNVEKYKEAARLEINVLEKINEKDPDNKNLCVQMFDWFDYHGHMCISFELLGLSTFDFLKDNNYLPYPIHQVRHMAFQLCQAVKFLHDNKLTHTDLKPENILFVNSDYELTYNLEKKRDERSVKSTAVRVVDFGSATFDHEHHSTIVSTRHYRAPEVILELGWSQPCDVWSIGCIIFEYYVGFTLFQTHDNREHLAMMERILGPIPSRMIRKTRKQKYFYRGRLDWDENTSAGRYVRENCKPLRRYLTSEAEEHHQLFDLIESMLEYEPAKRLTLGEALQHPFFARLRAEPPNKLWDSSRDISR
Dual specificity protein kinase CLK4 (Homo sapiens), sequence (Q9HAZ1 whole entry, looked up): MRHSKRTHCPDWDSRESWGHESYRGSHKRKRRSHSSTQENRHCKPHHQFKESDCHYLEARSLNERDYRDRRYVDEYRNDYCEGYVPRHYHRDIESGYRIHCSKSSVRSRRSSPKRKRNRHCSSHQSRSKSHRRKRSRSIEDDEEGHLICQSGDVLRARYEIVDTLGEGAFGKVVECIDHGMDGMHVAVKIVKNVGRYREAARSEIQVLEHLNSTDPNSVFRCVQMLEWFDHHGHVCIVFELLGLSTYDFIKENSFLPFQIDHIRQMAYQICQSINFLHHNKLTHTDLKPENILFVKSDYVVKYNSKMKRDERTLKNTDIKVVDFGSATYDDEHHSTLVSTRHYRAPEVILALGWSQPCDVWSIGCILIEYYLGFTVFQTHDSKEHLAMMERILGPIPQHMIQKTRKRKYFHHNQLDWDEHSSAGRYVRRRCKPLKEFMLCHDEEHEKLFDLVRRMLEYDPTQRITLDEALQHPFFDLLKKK
Cyclin-dependent kinase 5/CDK5 activator 1 (Homo sapiens), sequence (Q00535 whole entry): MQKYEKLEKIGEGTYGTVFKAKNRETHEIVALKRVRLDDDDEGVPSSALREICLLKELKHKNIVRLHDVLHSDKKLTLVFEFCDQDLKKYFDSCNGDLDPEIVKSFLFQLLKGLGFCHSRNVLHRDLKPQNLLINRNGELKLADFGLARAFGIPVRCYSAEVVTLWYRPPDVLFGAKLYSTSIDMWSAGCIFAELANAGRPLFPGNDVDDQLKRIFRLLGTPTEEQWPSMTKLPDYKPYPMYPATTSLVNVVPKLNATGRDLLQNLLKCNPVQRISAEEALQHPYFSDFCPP
Cyclin-dependent kinase 5/CDK5 activator 1 (Homo sapiens), sequence (Q15078 99-307 partner limits assumed): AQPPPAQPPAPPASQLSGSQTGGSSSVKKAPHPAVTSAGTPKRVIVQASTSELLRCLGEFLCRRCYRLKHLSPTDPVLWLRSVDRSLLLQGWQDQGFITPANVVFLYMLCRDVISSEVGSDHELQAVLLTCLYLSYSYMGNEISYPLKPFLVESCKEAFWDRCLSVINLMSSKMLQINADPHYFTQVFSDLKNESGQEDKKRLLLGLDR
Dual specificity protein kinase CLK1 (Mus musculus), sequence (P22518 whole entry, looked up): as the sequence (P22518 whole entry) above

In the case of `O=C1NC(Nc2ccccc2)=N/C1=C\c1ccc2c(c1)OCO2`, the inhibition result in test [1], in test [3], in test [5], in test [7], in [9] and in [10] was “Active” throughout. The inhibition result in test [11], in [12] and in [13] was “Active” in each case. Besides, the IC50 (as a rule, the concentration needed to halve the response being measured) in test [2] was over 10000 nM; in test [4], over 10000 nM; in test [8] it was 40 nM; in test [14] it was 15 nM. Further, the inhibition entry in the test listed under Sus scrofa was “inactive”. The “increase in exon inclusion ratio” value in [6] is “Dose-dependent effect”.

For `CN1C(=O)/C(=C/c2ccc3c(c2)OCO3)N=C1Nc1ccc2c(c1)OCCO2`, the concentration for half-maximal inhibition (IC50) was 3600 nM in test [2]; over 10000 nM in test [15]; 2200 nM in test [16]; 220 nM in test [8]; 220 nM in [14].

As to `CN1C(=O)/C(=C/c2ccc3c(c2)OCO3)N=C1NCC1CC1`, the IC50 in [2] is 510 nM; in test [17], 340 nM; in test [15], over 10000 nM; in test [16], 2100 nM; in test [8] it was 200 nM; in test [14], 130 nM.

In the case of `CN1C(=O)/C(=C/c2ccc3c(c2)OCO3)N=C1N` [LEUCETTAMINE B], the IC50 in [2] is 6400 nM; in [4], over 10000 nM; in [17], 1500 nM; in [15] it was over 10000 nM; in [16] it was over 10000 nM; in test [8] it was 2800 nM. Besides, in test [14], the IC50 is 400 nM.

With `CCCNC1=N/C(=C\c2ccc(Br)cc2)C(=O)N1C`, the IC50 in test [2] came out at 8800 nM. Moreover, the inhibition entry (in test [18]; in the test filed under Sus scrofa; in test [19]; in test [20]; in [21]) was “inactive” each time.
